From article PMC12217772 (Nature Communications, 2025)
Values joined by “and” are separate entries in the source; they are usually repeats but may differ in a detail not shown here. Equal values may be shown once.

Assays:
CP-AMPARs = CP-AMPARs (Rattus norvegicus, UniProt P19491); assay: Whole-cell recordings, other NMDAR channel blockers on CP-AMPARs; format: cell-based; details: for Inhibitory effect on CP-AMPARs at hundreds of micromolar concentrations: hundreds of micromolar (10 and 100 µM shown in Fig. S1), 10 mM glutamate
[1] = biological target: GluA2(Q) subunit of GluA2-γ2EM (rat) (UniProt P19491); assay: cryo-EM structure
GluA2(Q) = GluA2(Q) (Rattus norvegicus, UniProt P19491); assay: Whole-cell patch-clamp, glutamate-induced currents, GluA2; format: cell-based; details: 500 µM memantine, 10 mM glutamate, no auxiliary subunit, no CTZ
Method in brief: (§1)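 HEK-293T cells were transfected with GluA2(Q), GluA2(Q)/γ2 or GluA2(Q)/γ8 plus GFP, replated in NBQX medium, and recorded 24–48 h later. Whole-cell clamp at −60 mV, room temperature; CsF/CsCl/EGTA internal and NaCl/KCl/CaCl2/HEPES external, both pH 7.4. […] IC50 came from a Hill fit of steady-state inhibition; ≥3 recordings from ≥3 days.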

GluA1/γ8 = GluA1/γ8 (Homo sapiens, UniProt P42261); assay: Whole-cell patch-clamp, glutamate-induced currents, GluA1/γ8; format: cell-based
Chain of GluA1/γ8 (P42261 19-906, species assumed): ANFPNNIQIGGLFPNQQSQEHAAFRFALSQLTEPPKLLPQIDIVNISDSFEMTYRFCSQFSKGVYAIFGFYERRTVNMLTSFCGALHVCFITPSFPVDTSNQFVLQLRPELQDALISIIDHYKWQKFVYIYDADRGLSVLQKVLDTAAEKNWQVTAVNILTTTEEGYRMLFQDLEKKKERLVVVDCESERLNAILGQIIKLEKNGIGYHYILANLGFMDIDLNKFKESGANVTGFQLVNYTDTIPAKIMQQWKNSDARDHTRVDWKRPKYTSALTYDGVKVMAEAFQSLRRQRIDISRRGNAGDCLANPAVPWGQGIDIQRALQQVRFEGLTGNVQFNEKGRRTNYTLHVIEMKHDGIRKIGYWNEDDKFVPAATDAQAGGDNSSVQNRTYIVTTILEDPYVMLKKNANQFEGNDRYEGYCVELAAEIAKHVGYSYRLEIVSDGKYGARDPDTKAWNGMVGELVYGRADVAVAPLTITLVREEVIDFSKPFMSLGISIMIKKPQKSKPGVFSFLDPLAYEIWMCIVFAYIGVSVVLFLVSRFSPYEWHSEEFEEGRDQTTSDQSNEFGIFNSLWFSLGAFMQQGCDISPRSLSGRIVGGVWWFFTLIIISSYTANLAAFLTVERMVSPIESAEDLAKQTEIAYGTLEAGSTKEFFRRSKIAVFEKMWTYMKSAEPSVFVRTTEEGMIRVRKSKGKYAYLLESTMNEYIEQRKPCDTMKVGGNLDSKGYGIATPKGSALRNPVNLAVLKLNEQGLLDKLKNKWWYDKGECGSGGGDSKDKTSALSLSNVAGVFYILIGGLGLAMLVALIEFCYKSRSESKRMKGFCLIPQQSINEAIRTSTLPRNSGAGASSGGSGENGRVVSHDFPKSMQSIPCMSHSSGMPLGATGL
Chain of GluA1/γ8 (Q8WXS5 whole entry partner, species assumed): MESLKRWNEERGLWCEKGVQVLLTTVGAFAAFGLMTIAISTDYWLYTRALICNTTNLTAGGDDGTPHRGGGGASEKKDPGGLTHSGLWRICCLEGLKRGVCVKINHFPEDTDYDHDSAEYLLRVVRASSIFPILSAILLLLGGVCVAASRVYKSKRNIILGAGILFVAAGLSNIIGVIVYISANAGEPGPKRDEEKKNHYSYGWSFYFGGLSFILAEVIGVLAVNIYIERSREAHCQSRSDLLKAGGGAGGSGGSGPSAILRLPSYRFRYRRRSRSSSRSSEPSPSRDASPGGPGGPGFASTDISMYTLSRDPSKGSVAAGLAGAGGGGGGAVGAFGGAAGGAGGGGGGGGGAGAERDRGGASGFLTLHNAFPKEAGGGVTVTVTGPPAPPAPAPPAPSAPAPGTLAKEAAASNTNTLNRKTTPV
Method in brief: (§2)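 HEK-293T cells at 40–50% confluency were lipofectamine-transfected with GluA1, or GluA1 plus GluA2(R), co-transfected with γ2 or γ8 and GFP. Cells were replated after 4–6 h in NBQX-containing medium and recorded 24–48 h post-transfection. […] IC50 came from a Hill fit of steady-state current inhibition versus concentration; ≥3 recordings over ≥3 days.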

GluA2(Q)/γ8 = GluA2(Q)/γ8 (UniProt P19491+Q8WXS5); assay: Whole-cell patch-clamp, glutamate-induced currents, GluA2; format: cell-based, rat; details: 500 µM memantine, 10 mM glutamate
Method in brief: as §1

GluA2(Q)/γ2 = GluA2(Q)/γ2 (UniProt P19491+Q9Y698, E306D/I257V/N307S/S313A); assay: as above; format: cell-based, rat; details: 10 mM glutamate
Method in brief: as §1

GluA2(R)/γ2 = GluA2(R)/γ2 (Rattus norvegicus, UniProt P19491, Q607R); assay: Whole-cell patch-clamp, glutamate-induced currents, CI-AMPAR GluA2; format: cell-based; details: 10 mM glutamate
GluA1/γ2 = GluA1/γ2 (Homo sapiens, UniProt P42261); assay: Whole-cell patch-clamp, glutamate-induced currents, GluA1/γ2; format: cell-based
Chain of GluA1/γ2 (P42261 19-906, species assumed): as the sequence (P42261 19-906, species assumed) above
Chain of GluA1/γ2 (Q9Y698 whole entry partner, species assumed): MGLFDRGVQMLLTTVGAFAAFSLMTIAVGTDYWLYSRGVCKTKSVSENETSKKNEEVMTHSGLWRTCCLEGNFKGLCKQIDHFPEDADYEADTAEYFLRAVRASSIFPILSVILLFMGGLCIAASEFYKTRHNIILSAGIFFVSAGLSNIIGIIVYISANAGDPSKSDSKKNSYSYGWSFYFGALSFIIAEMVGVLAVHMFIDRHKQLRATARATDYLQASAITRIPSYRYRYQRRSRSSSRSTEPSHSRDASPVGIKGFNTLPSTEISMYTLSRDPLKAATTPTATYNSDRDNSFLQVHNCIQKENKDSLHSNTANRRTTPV
Method in brief: as §2

[2] = biological target: GluA2(Q) in the presence of CTZ (Rattus norvegicus, UniProt P19491); assay: Whole-cell patch-clamp, GluA2; format: cell-based; details: 500 µM memantine, 100 μM CTZ, 10 mM glutamate
GluA1-GluA2(R)/γ2 = GluA1-GluA2(R)/γ2 (UniProt P19491+P42261, Q607R); assay: Whole-cell patch-clamp, co-expression of GluA1 and GluA2; format: cell-based
Method in brief: as §2

C[C@]12N[C@H](Cc3ccccc31)c1ccccc12 [MK801]
Inhibition of CP-AMPARs in the concentration range where they inhibit NMDARs (CP-AMPARs): do not show significant inhibition | Inhibitory effect on CP-AMPARs at hundreds of micromolar concentrations (CP-AMPARs): minimal inhibitory effect

GluA2(Q) subunit of GluA2-γ2EM (from UniProt P19491-2 22-883) (receptor)
stoichiometry N [1]: 4

CNC1(c2ccccc2Cl)CCCCC1=O (stereo not drawn) [ketamine]
Inhibition of CP-AMPARs in the concentration range where they inhibit NMDARs (CP-AMPARs): do not show significant inhibition | Inhibitory effect on CP-AMPARs at hundreds of micromolar concentrations (CP-AMPARs): minimal inhibitory effect

CC12CC3CC(C)(C1)CC(N)(C3)C2 [memantine, Memantine]
Inhibition of whole-cell currents of GluA2(Q) in isolation (GluA2(Q)): did not show any significant inhibition | IC50 (GluA1/γ8): 10 ± 2 µM | Effect on peak and steady-state currents of GluA2(Q)/γ8 (GluA2(Q)/γ8): inhibited | Effect on peak and steady-state currents of GluA2(Q)/γ2 (GluA2(Q)/γ2; 500 µM memantine): inhibited | IC50 (GluA2(Q)/γ2; IC50 for memantine inhibition of GluA2(Q)/γ2, HEK-293 cells, steady-state current, −60 mV): 49.3 µM and 49 µM | Inhibitory effect on GluA2(R)/γ2 at 500 µM (GluA2(R)/γ2; 500 µM memantine): only a minor inhibitory effect | Inhibition of GluA2(R)/γ2 currents at saturating concentrations (GluA2(R)/γ2; saturating concentrations of memantine): only partial inhibition | IC50 (GluA1/γ2): 15 ± 2 µM | Effect on steady-state currents of GluA2(Q) with CTZ [2]: showed inhibition of the steady-state currents | IC50 (GluA1-GluA2(R)/γ2): 697 ± 149 µM
